The text below walks through data of ChEMBL document CHEMBL1124083, “Synthesis and biological properties of actinomycin D chromophoric analogues substituted at carbon 7 with aziridine and cyclopropyl functions” (J Med Chem, 1988).

In brackets after ≈: the same amount, converted by molar mass. *1 amine or outer side, *2 acyl side, *3 side chain or, on linkers, in order; H or OH if unused. Where a SMILES comes first, the peptide text is derived from it. Bridges are numbered along the chain shown (N, C = ends). Roman numbers before positions name the chains, in order. [ ]: non-standard residue; d: D form. Actinocin(9to1) = Cc1c2oc3c(C)ccc(C(=O)[*:1])c3nc-2c(C(=O)[*:2])c(N)c1=O; NMeV = CN[C@H](C(=O)O)C(C)C; Sar = CNCC(=O)O

The subject of one data set is CCRF-CEM. Description: In vitro antitumor activity against human leukemic lymphoblastic cells (CCRF-CEM). In kind it is functional. Particulars: read-out: ID50 (the source's name). The method, boiled down: (§1)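 Cells grown in suspension culture and exposed to compound for 48 h. Compounds dissolved in Me₂SO-saline, with less than 1% Me₂SO in the final growth medium. ID50 is the concentration in ng/mL giving 50% growth inhibition. Values are the mean of three experiments; SD ranged from 8% to 10% of the mean.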

Data set [1] is described as follows: The delta Tm value is a measure of a stabilization of the DNA helical structure as consequence of compound binding. In kind it is ADME. The method, boiled down: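 Calf-thymus DNA at 5.0 × 10⁻⁵ M with drug at 2.5 × 10⁻⁵ M in 0.01 M phosphate buffer (pH 7) containing 10⁻⁵ M EDTA. Thermal denaturation curves were recorded. ΔTm is the Tm of the DNA–drug complex minus the Tm of DNA alone.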

The subject of another data set is B16. Description: In vitro antitumor activity against murine melanoma cells (B16 melanoma cells). In kind it is functional. To be noted: Mus musculus, read-out: ID50 (the source's name). The method, boiled down: as §1

Consider `Cc1c2oc3c(C)c(OCC4CN4)cc(C(=O)N[C@@H]4C(=O)N[C@H](C(C)C)C(=O)N5CCC[C@H]5C(=O)N(C)CC(=O)N(C)[C@@H](C(C)C)C(=O)O[C@@H]4C)c3nc-2c(C(=O)N[C@@H]2C(=O)N[C@H](C(C)C)C(=O)N3CCC[C@H]3C(=O)N(C)CC(=O)N(C)[C@@H](C(C)C)C(=O)O[C@@H]2C)c(N)c1=O` (some centres not stated), for which the IC50 in the data set with CCRF-CEM was 0.076 µg/mL (≈ 0.0573 µM); with B16, 0.11 µg/mL (≈ 0.0829 µM). For the same compound, in data set [1], the “Delta Tm” value is reported as 2.8 C.

On to `Cc1c2oc3c(C)c(OCC4CC4)cc(C(=O)N[C@@H]4C(=O)N[C@H](C(C)C)C(=O)N5CCC[C@H]5C(=O)N(C)CC(=O)N(C)[C@@H](C(C)C)C(=O)O[C@@H]4C)c3nc-2c(C(=O)N[C@@H]2C(=O)N[C@H](C(C)C)C(=O)N3CCC[C@H]3C(=O)N(C)CC(=O)N(C)[C@@H](C(C)C)C(=O)O[C@@H]2C)c(N)c1=O`, for which the IC50 came out at 0.055 µg/mL (≈ 0.0415 µM) in the data set on CCRF-CEM and 0.038 µg/mL (≈ 0.0287 µM) in the data set on B16. For the same compound, the “Delta Tm” value in data set [1] was -0.6 C.

For the compound `Cc1c2oc3c(C)c(OCC(C)N)cc(C(=O)N[C@@H]4C(=O)N[C@H](C(C)C)C(=O)N5CCC[C@H]5C(=O)N(C)CC(=O)N(C)[C@@H](C(C)C)C(=O)O[C@@H]4C)c3nc-2c(C(=O)N[C@@H]2C(=O)N[C@H](C(C)C)C(=O)N3CCC[C@H]3C(=O)N(C)CC(=O)N(C)[C@@H](C(C)C)C(=O)O[C@@H]2C)c(N)c1=O` (some centres not stated), the IC50 in the data set with CCRF-CEM was found to be 0.06 µg/mL (≈ 0.0452 µM); in the data set on B16 it was 0.055 µg/mL (≈ 0.0414 µM). For the same compound, the “Delta Tm” value in data set [1] is listed as 4.8 C.

Take `Cc1c2oc3c(C)c(OCCNCCO)cc(C(=O)N[C@@H]4C(=O)N[C@H](C(C)C)C(=O)N5CCC[C@H]5C(=O)N(C)CC(=O)N(C)[C@@H](C(C)C)C(=O)O[C@@H]4C)c3nc-2c(C(=O)N[C@@H]2C(=O)N[C@H](C(C)C)C(=O)N3CCC[C@H]3C(=O)N(C)CC(=O)N(C)[C@@H](C(C)C)C(=O)O[C@@H]2C)c(N)c1=O`: in the data set with CCRF-CEM, the IC50 turned out to be 0.5 µg/mL (≈ 0.368 µM). In data set [1], the “Delta Tm” value worked out at 1.9 C.

As to `Cc1c2oc3c(C)c(OCCN4CC4)cc(C(=O)N[C@@H]4C(=O)N[C@H](C(C)C)C(=O)N5CCC[C@H]5C(=O)N(C)CC(=O)N(C)[C@@H](C(C)C)C(=O)O[C@@H]4C)c3nc-2c(C(=O)N[C@@H]2C(=O)N[C@H](C(C)C)C(=O)N3CCC[C@H]3C(=O)N(C)CC(=O)N(C)[C@@H](C(C)C)C(=O)O[C@@H]2C)c(N)c1=O`, the IC50 in the data set on CCRF-CEM was found to be 0.3 µg/mL (≈ 0.224 µM); in the data set on B16, 0.14 µg/mL (≈ 0.104 µM). Further, the “Delta Tm” value in data set [1] turned out to be 1.8 C.

Turning to `Cc1c2oc3c(C)ccc(C(=O)N[C@@H]4C(=O)N[C@H](C(C)C)C(=O)N5CCC[C@H]5C(=O)N(C)CC(=O)N(C)[C@@H](C(C)C)C(=O)O[C@@H]4C)c3nc-2c(C(=O)N[C@@H]2C(=O)N[C@H](C(C)C)C(=O)N3CCC[C@H]3C(=O)N(C)CC(=O)N(C)[C@@H](C(C)C)C(=O)O[C@@H]2C)c(N)c1=O` [DACTINOMYCIN] (I: T[dV]P[Sar][NMeV] / II: T[dV]P[Sar][NMeV]; ester I:1-I:C, II:1-II:C; linker I:N-II:N via Actinocin(9to1)), the IC50 with CCRF-CEM was found to be 0.013 µg/mL (≈ 0.0104 µM); in the data set with B16 it was 0.0033 µg/mL (≈ 0.00263 µM). Further, in data set [1], the “Delta Tm” value is given as 8 C.
